Screening results deposited in PubChem BioAssay by several laboratories.
sPLA2-III inh – Inhibits HGIII-sPLA2 liposome hydrolysis, primary screen; Q9NZ20; QFRET BODIPY PC-A2 liposome hydrolysis, fluorescence; inhibition, % at 12.2 µM; 370,000 tested, 0.56% active; AID 743126;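 active = inhibition above mean plus 3 SD of compounds lying within the high and low control bounds, cut at about 19% in these data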;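 also: 0% = median of test compound wells and 100% = no enzyme DMSO wells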
PLC-gamma1 inh – PLC-gamma1 (human) inhibition, primary screen; inhibition, % at 12.2 µM; purified PLC-gamma1, fluorogenic substrate, fluorescence; 370,000 tested, 0.84% active
proCasp3 act – activators of human procaspase-3. P42574. recombinant procaspase-3 D3A, Ac-DEVD-pNA absorbance 405 nm. activation, % at 8.5 µM. 330,000 tested, 0.11% active;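 active = activation above the mean of all tested compounds plus 3 SD, cut at about 21% in these data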;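 also: 0% = DMSO alone and 100% = DMSO wells spiked with extra 5 µM PC-3 D3A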
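System: Procaspase-3 D3A mutant. Medium: Zinc-free 300 mM NaCl, 50 mM HEPES, 0.01% Triton X-100. Schedule: 1 h preincubation plus 2 h reaction at 25 °C. Measured by: 405 nm absorbance of p-nitroaniline, reads at 0 and 120 min. Read-out: percent activation relative to control range.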
Arrestin-AP2 inh – human beta-arrestin and AP2 interaction inhibition; inhibition, % at 10 µM; AID 504490; 340,000 tested, 0.31% active; FITC-arrestin peptide / GST-AP2 beads, flow cytometry; AP2 beta2 appendage carries R879A mutation;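 active = inhibition above a set limit, near 3 SD of compounds lacking own fluorescence, cut at about 54% in these data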;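 also: plate controls were DMSO wells for no effect and 5 µM unlabelled arrestin peptide for full effect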
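Measured by: flow cytometry, FL1 (488/535 nm); Material: AP2 appendage R879A on GSH beads; Evaluation: percent response; Timing: pre-incubation 12 min, peptide binding 1 h, room temperature; Also added: 50 nM FITC-arrestin peptide; Medium: PBS with 0.05% Tween 20 and 0.1% BSA.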
PLC-beta3 inh – inhibitors of human phospholipase C beta3 | AID 720704 | inhibition, % at 12.2 µM | Purified PLC-beta3, fluorogenic substrate, fluorescence | 370,000 tested, 0.18% active; in the data active = inhibition above about 11%;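 also: 0% = median of compound wells on plate and 100% = full blocker control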
Target sequence (Q01970 whole entry, looked up): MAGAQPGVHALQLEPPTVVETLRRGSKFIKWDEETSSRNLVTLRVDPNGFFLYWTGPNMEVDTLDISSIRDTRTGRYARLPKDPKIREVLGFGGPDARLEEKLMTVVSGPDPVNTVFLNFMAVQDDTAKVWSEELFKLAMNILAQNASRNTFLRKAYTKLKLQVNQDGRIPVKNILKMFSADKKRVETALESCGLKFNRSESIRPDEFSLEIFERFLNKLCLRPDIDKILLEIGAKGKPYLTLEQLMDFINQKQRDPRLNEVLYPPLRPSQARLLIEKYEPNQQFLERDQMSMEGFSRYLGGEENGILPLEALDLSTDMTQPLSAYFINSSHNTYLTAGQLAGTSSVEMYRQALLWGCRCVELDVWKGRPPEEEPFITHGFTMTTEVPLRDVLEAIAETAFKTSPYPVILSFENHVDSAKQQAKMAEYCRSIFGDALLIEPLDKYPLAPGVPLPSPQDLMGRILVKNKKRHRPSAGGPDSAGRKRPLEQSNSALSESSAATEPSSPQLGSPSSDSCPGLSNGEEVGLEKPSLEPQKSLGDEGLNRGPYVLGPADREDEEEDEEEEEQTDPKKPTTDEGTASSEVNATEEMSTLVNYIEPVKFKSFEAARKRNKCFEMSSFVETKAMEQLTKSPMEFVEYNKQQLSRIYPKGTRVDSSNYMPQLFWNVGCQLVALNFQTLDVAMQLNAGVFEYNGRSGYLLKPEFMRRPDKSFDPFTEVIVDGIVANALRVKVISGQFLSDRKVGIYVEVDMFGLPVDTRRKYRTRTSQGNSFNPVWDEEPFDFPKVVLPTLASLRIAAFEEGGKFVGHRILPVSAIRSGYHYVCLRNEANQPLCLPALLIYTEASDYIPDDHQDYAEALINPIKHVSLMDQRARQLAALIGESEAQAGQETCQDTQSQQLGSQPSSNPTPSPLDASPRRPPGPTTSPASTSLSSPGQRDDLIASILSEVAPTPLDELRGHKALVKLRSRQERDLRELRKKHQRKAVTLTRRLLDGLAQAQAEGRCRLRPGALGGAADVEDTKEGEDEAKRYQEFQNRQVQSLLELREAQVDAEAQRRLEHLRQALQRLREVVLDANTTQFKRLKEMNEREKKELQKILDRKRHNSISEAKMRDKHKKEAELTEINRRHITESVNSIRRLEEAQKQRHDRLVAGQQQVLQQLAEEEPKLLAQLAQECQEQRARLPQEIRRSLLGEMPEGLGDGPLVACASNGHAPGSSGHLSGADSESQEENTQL
proCasp7 act – activates human procaspase-7, counter-screen for procaspase-3 activators; P55210; recombinant procaspase-7, Ac-DEVD-pNA absorbance 405 nm; D23A/D198A/D206A triple mutant, cannot self-cleave; scale: DMSO 0, 5 µM enzyme 100; activation, % at 8.5 µM; 330,000 tested, 0.093% active; AID 463210;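 active = percent activation above the screen-wide mean plus 3 SD, cut at about 25% in these data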
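System: Procaspase-7 triple mutant (PC-7 D3A); measure: % activation from two-timepoint absorbance difference, scaled to controls; times: 1 h compound preincubation, 2 h substrate cleavage, 25 °C; also added: Ac-DEVD-pNA substrate, 400 µM as added; measured by: Epi-absorbance of released pNA at 405 nm, two timepoints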
PLCgamma1 ctr – counter-screen for PLC-beta3 inhibitors: inhibitors of human PLC-gamma1 | shares compounds with PLC-gamma1 inh | purified PLC-gamma1, fluorogenic substrate, fluorescence | inhibition, % at 12.3 µM | 3,300 tested, 3.1% active | AID 743258
PLCb3 confirm – human PLC-beta3 inhibition, confirmation. shares compounds with PLC-gamma1 inh. purified PLC-beta3, fluorogenic substrate fluorescence. inhibition, % at 12.3 µM. 3,300 tested, 1% active; in the data active = inhibition above about 11%
* hit, by the source's call. Most compounds without a hit are left out; they make up all but 1.9% or so of the library. Rule as the data show it, unless noted: active = inhibition above about 9.5%; inactive = the rest.

What do the screens show for `CC(C)NC(=O)[C@]1(C#N)CC(=O)N(C)[C@@H]1c1ccccc1`?
sPLA2-III inh: 5; PLC-gamma1 inh: 2; PLC-beta3 inh: 7

What do the screens show for `O=S(=O)(c1cccs1)N1CCC(c2cn3ccccc3n2)CC1`?
sPLA2-III inh: 2; PLC-gamma1 inh: -18; PLC-beta3 inh: -20

What do the screens show for `O=C1C(Nc2ccc(O)cc2)=C/C(=N/S(=O)(=O)c2cccs2)c2ccccc21`?
sPLA2-III inh: -51; PLC-gamma1 inh: 20*; Arrestin-AP2 inh: 1; PLC-beta3 inh: 7; PLCgamma1 ctr: 29*; PLCb3 confirm: 11*

How did O=C(Nc1ccc(Cl)cc1)c1nc[nH]c1C(=O)N1CCN(c2ccccc2)CC1 do in these assays?
sPLA2-III inh: -4; PLC-gamma1 inh: 3; proCasp3 act: 0; Arrestin-AP2 inh: -9; PLC-beta3 inh: 4; proCasp7 act: 10

Results for COc1ccc(CC(NC(C)=O)C(=O)NC2CCN(C(=O)Nc3ccccc3C)CC2)cc1OC (stereo not drawn) ?
sPLA2-III inh: 17; PLC-gamma1 inh: 11*; proCasp3 act: 3; Arrestin-AP2 inh: -12; PLC-beta3 inh: -5; proCasp7 act: 7; PLCgamma1 ctr: -5; PLCb3 confirm: -2

How did CCC(=O)N[C@H]1C[C@@H]2O[C@@H](CO)CC[C@@H]2O[C@@H]1CCc1ccc(-c2cccc(OC)c2)cc1 do in these assays?
sPLA2-III inh: -13; PLC-gamma1 inh: 2; PLC-beta3 inh: -6

Results for O=C(Nc1ccc(N2C(=O)CC3(CCCCC3)C2=O)c(Cl)c1)c1ccccn1 ?
sPLA2-III inh: 4; PLC-gamma1 inh: -1; PLC-beta3 inh: 4

How did CC(C)(C)c1cc(C(=O)NNC(=O)Nc2ccccc2)n(Cc2ccccc2)n1 do in these assays?
sPLA2-III inh: -9; PLC-gamma1 inh: 12*; proCasp3 act: -2; Arrestin-AP2 inh: 27; PLC-beta3 inh: 11; proCasp7 act: 2; PLCgamma1 ctr: 17*; PLCb3 confirm: 18*

How did Cc1ccc(N2C(=O)CC3(CCCC3)CC2=O)cc1 do in these assays?
sPLA2-III inh: 7; PLC-gamma1 inh: 9; proCasp3 act: 10; Arrestin-AP2 inh: -1; PLC-beta3 inh: 11*; proCasp7 act: 7; PLCgamma1 ctr: 1; PLCb3 confirm: 2

Results for C#CCNC(=O)C[C@H]1C(=O)N(Cc2ccc(OC)cc2)C2=CCCCC[C@@]21C(=O)OC ?
sPLA2-III inh: -3; PLC-gamma1 inh: 3; PLC-beta3 inh: 0

How did COc1ccccc1C(=O)CSc1n[nH]c(N)n1 do in these assays?
sPLA2-III inh: 9; PLC-gamma1 inh: 4; proCasp3 act: 2; Arrestin-AP2 inh: -1; PLC-beta3 inh: 11*; proCasp7 act: 3; PLCgamma1 ctr: -2; PLCb3 confirm: 1

What do the screens show for `O=C(O)C[C@H]1c2cc(F)ccc2S(=O)(=O)N1C1CCCC1`?
sPLA2-III inh: 11; PLC-gamma1 inh: 10*; proCasp3 act: -2; Arrestin-AP2 inh: -6; PLC-beta3 inh: 1; proCasp7 act: -1; PLCgamma1 ctr: 6; PLCb3 confirm: 5

How did S=C(NCCc1ccccc1)N1CCCC1 do in these assays?
sPLA2-III inh: 2; PLC-gamma1 inh: 2; proCasp3 act: 7; Arrestin-AP2 inh: 14; PLC-beta3 inh: -6; proCasp7 act: -2

What do the screens show for `O=C(CSc1nc2ccccc2s1)Nn1cnnc1`?
sPLA2-III inh: 1; PLC-gamma1 inh: 2; proCasp3 act: 5; Arrestin-AP2 inh: 15; PLC-beta3 inh: 1; proCasp7 act: 2

What do the screens show for `CC(C)C(C(=O)O)N1CCS(=O)(=O)CC1` (stereo not drawn)?
sPLA2-III inh: 9; PLC-gamma1 inh: 0; proCasp3 act: -9; Arrestin-AP2 inh: -5; PLC-beta3 inh: -1; proCasp7 act: 0

How did C#CCNC(=O)C[C@H]1C[C@@]2(C(=O)OC)C(=C[C@H](COCc3ccccc3)O[C@@H]2C)N(CCc2ccc(OC)c(OC)c2)C1=O do in these assays?
sPLA2-III inh: -2; PLC-gamma1 inh: -2; PLC-beta3 inh: 2

Results for CC(=O)N1CC(C)Oc2ccc(S(=O)(=O)Nc3ccc(Cl)cn3)cc21 (stereo not drawn) ?
sPLA2-III inh: 5; PLC-gamma1 inh: 10*; proCasp3 act: 6; Arrestin-AP2 inh: -12; PLC-beta3 inh: -3; proCasp7 act: -8; PLCgamma1 ctr: -6; PLCb3 confirm: -4

What do the screens show for `CC(=O)c1ccc(NC(=S)NC(NC(=O)c2ccco2)C(Cl)(Cl)Cl)cc1` (stereo not drawn)?
sPLA2-III inh: -37; PLC-gamma1 inh: 8; proCasp3 act: -4; Arrestin-AP2 inh: 22; PLC-beta3 inh: 12*; proCasp7 act: 8; PLCgamma1 ctr: 3; PLCb3 confirm: -1

What do the screens show for `CCOC(=O)Cc1c[nH]c(=S)[nH]c1=O`?
sPLA2-III inh: 2; PLC-gamma1 inh: 11*; proCasp3 act: 10; Arrestin-AP2 inh: 23; PLC-beta3 inh: 2; proCasp7 act: -2; PLCgamma1 ctr: -4; PLCb3 confirm: 0

Results for O=C(O)c1ccc(NC2=C/C(=N/S(=O)(=O)c3ccccc3)c3ccccc3C2=O)cc1 ?
sPLA2-III inh: -3; PLC-gamma1 inh: 11*; Arrestin-AP2 inh: 38; PLC-beta3 inh: 7; PLCgamma1 ctr: 18*; PLCb3 confirm: 8

Results for CCOc1cccc(CN2CCCC(CCC(=O)NCc3ccccc3F)C2)c1O (stereo not drawn) ?
sPLA2-III inh: 5; PLC-gamma1 inh: 11*; proCasp3 act: 6; Arrestin-AP2 inh: 20; PLC-beta3 inh: 11*; proCasp7 act: 13; PLCgamma1 ctr: -6; PLCb3 confirm: 0

Results for Oc1ccc(/C=N/n2c(COc3ccccc3)n[nH]c2=S)c(O)c1 ?
sPLA2-III inh: 4; PLC-gamma1 inh: -3; proCasp3 act: -6; Arrestin-AP2 inh: -1; PLC-beta3 inh: -11; proCasp7 act: -12

What do the screens show for `O=C(CSc1nnc(-c2ccccn2)n1-c1ccccc1)Nc1ccccc1-c1ccccc1`?
sPLA2-III inh: 6; PLC-gamma1 inh: 2; PLC-beta3 inh: -2
